Measurements taken from ChEMBL document CHEMBL1833941, “Structural requirement of arylindolylpropenones as anti-bladder carcinoma cells agents” (Bioorg Med Chem, 2011).
Calls of active or inactive are those of the source. No cut-off for these calls is given here.

Legend:
RT-112 [1] = experiment: Antiproliferative activity against human RT112 cells after 48 hrs by MTT assay; format: functional, cell-based; settings: RT-112, 48 h
Outline: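 RT112 bladder carcinoma cells in RPMI 1640 with 10% FCS and 2 mM glutamine, 37 °C, 5% CO2. Seeded 3×10^3 cells/well, treated after 24 h with a concentration series for 48 h; DMSO vehicle control. MTT 3 h at 37 °C, formazan dissolved in DMSO, A570 with 650 nm reference. Survival relative to vehicle (100%); IC50 from dose-response curves; triplicates, three independent experiments.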

RT-112 [2] = experiment: Cell cycle arrest in human RT112 cells by accumulation of cells at G2/M phase at 3 uM after 12 hrs by propidium iodide-staining-based flow cytometry (reference value: 14%); format: functional
RT-112 [3] = experiment: Cell cycle arrest in human RT112 cells by accumulation of cells at G1 phase at 3 uM after 12 hrs by propidium iodide-staining-based flow cytometry (reference value: 69%); format: functional
RT-112 [4] = experiment: Cell cycle arrest in human RT112 cells by accumulation of cells at S phase at 3 uM after 12 hrs by propidium iodide-staining-based flow cytometry (reference value: 17%); format: functional
RT-112 [5] = experiment: Cell cycle arrest in human RT112 cells by accumulation of cells at G2+M phase at 3 uM after 24 hrs by propidium iodide-staining-based flow cytometry (reference value: 14%); format: functional
RT-112 [6] = experiment: Induction of apoptosis in human RT112 cells assessed as hypodiploid DNA at sub-G1 phase after 48 hrs by propidium iodide-staining-based flow cytometry; format: functional, cell-based
Outline: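 Same PI/RNase flow cytometry as the cell cycle work in RT112 cells, with treatment extended to 48 h. Apoptosis scored as a hypodiploid (sub-G1) DNA peak; DMSO vehicle as control.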

RT-112 [7] = experiment: Cell cycle arrest in human RT112 cells by accumulation of cells at G2+M phase at 4 uM after 12 hrs by propidium iodide-staining-based flow cytometry (reference value: 14%); format: functional
RT-112 [8] = experiment: Cell cycle arrest in human RT112 cells by accumulation of cells at G2+M phase at 4 uM after 24 hrs by propidium iodide-staining-based flow cytometry (reference value: 14%); format: functional

Compound: Cn1cc(C(=O)/C=C/c2ccccc2F)c2ccccc21
- IC50 (RT-112 [1]): 28.7 µM

Compound: Cn1cc(C(=O)/C=C/c2c(Cl)cccc2Cl)c2ccccc21
- IC50 (RT-112 [1]): 7.8 µM

Compound: COc1cc(OC)c(/C=C/C(=O)c2cn(C)c3ccc(C(=O)O)cc23)c(OC)c1
- IC50 (RT-112 [1]): 86.1 µM

Compound: COc1cc(OC)c(/C=C/C(=O)c2cn(C)c3ccccc23)c(OC)c1
- IC50 (RT-112 [1]): 3.2 µM
- Activity (RT-112 [2]): 74%
- Activity (RT-112 [3]): 16%
- Activity (RT-112 [4]): inactive
- Activity (RT-112 [5]): Active
- Activity (RT-112 [6]): Active

Compound: COc1cccc(OC)c1/C=C/C(=O)c1cn(C)c2ccccc12
- IC50 (RT-112 [1]): 47.4 µM

Compound: CN1CCN(c2ccc(/C=C/C(=O)c3cn(C)c4ccccc34)cc2)CC1
- IC50 (RT-112 [1]): 11.7 µM

Compound: Cn1cc(/C=C/C(=O)c2cn(C)c3ccccc23)c2ccccc21
- IC50 (RT-112 [1]): 63 µM

Compound: COc1ccc(/C=C/C(=O)c2cn(C)c3ccccc23)c(OC)c1
- IC50 (RT-112 [1]): 57.7 µM

Compound: COc1cc(OC)c(C(=O)/C=C/c2ccc3c(ccn3C)c2)c(OC)c1
- IC50 (RT-112 [1]): 54.3 µM

Compound: Cn1cc(C(=O)/C=C/c2ccccc2)c2ccccc21
- IC50 (RT-112 [1]): 30.6 µM

Compound: COc1cc(OC)c(/C=C/C(=O)c2cn(C)c3ccc(OC)cc23)c(OC)c1
- IC50 (RT-112 [1]): 3.1 µM
- Activity (RT-112 [2]): 91%
- Activity (RT-112 [3]): 5%
- Activity (RT-112 [4]): inactive
- Activity (RT-112 [5]): Active
- Activity (RT-112 [6]): Active

Compound: Cn1ccc2cc(/C=C/C(=O)c3cn(C)c4ccccc34)ccc21
- IC50 (RT-112 [1]): 4 µM
- Activity (RT-112 [7]): 65%
- Activity (RT-112 [8]): 34%
- Activity (RT-112 [6]): Active

Compound: CN1CCN(c2ccccc2/C=C/C(=O)c2cn(C)c3ccccc23)CC1
- IC50 (RT-112 [1]): 26.4 µM

Compound: COc1cc(/C=C/C(=O)c2cn(C)c3ccccc23)cc(OC)c1OC
- IC50 (RT-112 [1]): 42.4 µM

Compound: CN(C)c1ccc(/C=C/C(=O)c2cn(C)c3ccccc23)cc1
- IC50 (RT-112 [1]): 7.5 µM
